Data on two compounds can be found in ChEMBL document CHEMBL4311940, “Design, Synthesis, and Biological Evaluation of 4-Methyl Quinazoline Derivatives as Anticancer Agents Simultaneously Targeting Phosphoinositide 3-Kinases and Histone Deacetylases” (J Med Chem, 2019).

As a reminder, the half-life is how long it takes for the measured level to halve. Read a low half-life as rapid decline.

For series [1], the species on record is Homo sapiens. Put plainly: Selectivity ratio, ratio of IC50 for recombinant human His-tagged PIK3CG expressed in baculovirus expression system to recombinant human His-tagged PIK3CD/PIK3R1 expressed in baculovirus expression system.
Series [2] is filed under the species Homo sapiens. Put plainly: Inhibition of PI3K in human HCT116 cells assessed as reduction in AKT phosphorylation at T308 residue at 0.02 to 0.5 uM after 16 hrs by Western blot analysis. It is filed as cell-based. The gist of the method: (§1)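 Immunoblot of HCT116 lysates (RIPA). 40 μg protein per lane on 10−12% SDS-PAGE, transferred to nitrocellulose, blocked 0.5 h in 5% milk/TBST. Primary antibodies 1:1000 overnight at 4 °C, secondary 1:1000 for 1 h, bands visualized by enhanced ECL.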
A general note: A western blot detects proteins with antibodies after separation by electrophoresis.

Series [3] addresses Phosphatidylinositol 4-phosphate 3-kinase C2 domain-containing subunit beta (Homo sapiens) (UniProt O00750). Put plainly: Binding affinity to wild-type human […] length PIK3C2B (M1 to L1634 residues) expressed in mammalian expression system assessed as residual binding level at 1 uM by Kinomescan method relative to control. The gist of the method: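 Kinomescan binding screen at 1 μM across 97 kinases.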

The species named for series [4] is Homo sapiens. In words: Inhibition of HDAC/PI3K in human HCT116 cells assessed as increase in cleaved PARP level at 0.5 to 5 uM after 16 hrs by Western blot analysis. It is filed as cell-based. The gist of the method: as §1
A short description of series [5]: Half life in mouse plasma at 0.02 mM by LC/MS analysis. It is filed as ADME, cell-free. In short, it runs like this:
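Spiking solution of 0.02 mM compound, 0.05 mM sodium phosphate, 0.5% BSA prewarmed 5 min at 37 °C, mixed with prewarmed mouse plasma; quenched with acetonitrile at time points; LC/MS; T1/2 = 0.693/K from ln(concentration) vs time.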

A short description of series [6]: Drug level in tumor of human HGC27 cells xenografted in BALB/c mouse at 100 mg/kg, po measured 0.5 hrs post last dose. Format: ADME, organism-based, Neoplasm. The settings on record: read-out: Drug uptake. The gist of the method:
(§2)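 HGC-27 xenografted nude mice dosed po (0.5% cmc/Tween 80) or ip (saline); at end of treatment, 0.5 h after final dose, plasma and tumor tissue collected and compound concentration measured (ng/mL plasma, ng/g tumor).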
Background: A xenograft is tissue or cells of one species grown in another, often human tumour cells in immunodeficient mice.

A short description of series [7]: Drug level in tumor of human HGC27 cells xenografted in BALB/c mouse at 30 mg/kg, ip measured 0.5 hrs post last dose. Format: ADME, organism-based, Neoplasm. The conditions noted are these: read-out: Drug uptake. In short, it runs like this:
as §2

For series [8], the system named is Mus musculus. Put plainly: In vivo inhibition of PI3K in tumor of human HGC27 cells xenografted in athymic nude BALB/c mouse assessed as reduction in phosphorylated AKT expression at S473 residue by DAB staining based immunohistochemistry method. It is filed as functional, organism-based. In short, it runs like this: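 HGC-27 xenograft tumors from treated and vehicle mice immunostained for Ki67, Ac-H3 and p-AKT(S473) (200×); integrated optical density analysed; mean ± SEM, n = 5−7, one-way ANOVA versus vehicle.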

SMILES strings stand for the structures. Active and inactive are the calls of the source. The rule behind the calls is not given here. A value given as a limit tells only on which side of the number the result lay.

Chain of Phosphatidylinositol 4-phosphate 3-kinase C2 domain-containing subunit beta (Homo sapiens) (O00750 whole entry, the tested form may be a part): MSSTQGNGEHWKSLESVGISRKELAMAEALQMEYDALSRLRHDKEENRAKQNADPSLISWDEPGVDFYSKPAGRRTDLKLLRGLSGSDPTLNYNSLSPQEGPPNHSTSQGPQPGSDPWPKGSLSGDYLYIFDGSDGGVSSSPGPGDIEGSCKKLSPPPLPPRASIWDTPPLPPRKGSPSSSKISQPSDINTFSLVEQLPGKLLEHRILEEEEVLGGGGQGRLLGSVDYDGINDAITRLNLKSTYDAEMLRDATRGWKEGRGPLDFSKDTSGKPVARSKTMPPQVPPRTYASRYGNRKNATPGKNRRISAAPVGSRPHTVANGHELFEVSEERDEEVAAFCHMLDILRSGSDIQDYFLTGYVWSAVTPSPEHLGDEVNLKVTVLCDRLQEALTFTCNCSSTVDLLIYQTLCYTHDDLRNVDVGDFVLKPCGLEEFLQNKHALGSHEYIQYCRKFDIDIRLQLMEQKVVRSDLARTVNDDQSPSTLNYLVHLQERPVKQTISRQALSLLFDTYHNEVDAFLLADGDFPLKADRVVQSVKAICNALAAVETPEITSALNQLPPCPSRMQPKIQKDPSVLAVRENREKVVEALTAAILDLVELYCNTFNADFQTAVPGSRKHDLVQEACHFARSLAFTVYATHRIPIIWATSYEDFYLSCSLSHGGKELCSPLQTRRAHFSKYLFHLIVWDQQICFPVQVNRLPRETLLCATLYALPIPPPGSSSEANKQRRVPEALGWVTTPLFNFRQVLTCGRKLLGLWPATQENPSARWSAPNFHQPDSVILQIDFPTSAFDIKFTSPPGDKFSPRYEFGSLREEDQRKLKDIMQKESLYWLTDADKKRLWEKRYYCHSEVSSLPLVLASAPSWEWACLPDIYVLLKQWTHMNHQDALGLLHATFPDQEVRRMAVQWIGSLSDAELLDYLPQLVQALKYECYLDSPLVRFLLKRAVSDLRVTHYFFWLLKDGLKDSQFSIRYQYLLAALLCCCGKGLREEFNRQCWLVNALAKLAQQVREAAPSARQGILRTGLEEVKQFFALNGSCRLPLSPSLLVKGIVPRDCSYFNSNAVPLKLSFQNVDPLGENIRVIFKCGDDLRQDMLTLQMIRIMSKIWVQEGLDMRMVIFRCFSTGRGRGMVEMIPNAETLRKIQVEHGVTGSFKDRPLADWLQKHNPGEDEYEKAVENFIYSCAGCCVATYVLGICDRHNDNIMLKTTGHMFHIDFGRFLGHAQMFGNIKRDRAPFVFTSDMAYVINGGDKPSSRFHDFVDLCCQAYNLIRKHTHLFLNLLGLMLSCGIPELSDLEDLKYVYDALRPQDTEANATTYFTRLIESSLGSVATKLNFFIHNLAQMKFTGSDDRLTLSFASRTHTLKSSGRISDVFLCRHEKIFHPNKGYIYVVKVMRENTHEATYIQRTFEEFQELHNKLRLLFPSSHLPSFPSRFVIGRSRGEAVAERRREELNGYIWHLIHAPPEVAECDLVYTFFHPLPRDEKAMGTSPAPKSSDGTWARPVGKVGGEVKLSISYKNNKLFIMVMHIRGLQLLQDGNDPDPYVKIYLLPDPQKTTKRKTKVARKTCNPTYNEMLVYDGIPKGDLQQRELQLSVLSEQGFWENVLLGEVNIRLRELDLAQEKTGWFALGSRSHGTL

As for `COc1ccc(-c2cc(OCCN(C)c3ncc(C(=O)NO)cn3)c3ncnc(C)c3c2)cn1`, in series [1], the Ratio IC50 was more than 5. In addition, in series [2], the inhibition entry was “Active”.
As to `COc1ncc(-c2cc(OCCCCCCC(=O)NO)c3ncnc(C)c3c2)cc1F`, the Activity in series [3] stood at 27%. The inhibition entry in series [4] and in series [8] was “Active” each time. The half-life at 20 µM in series [5] is 1.2 h. The concentration at 0.5 h in series [6] amounted to 36.6 ng/g; in series [7] it was 370 ng/g.
